In test [1] the target is T1, Alpha-2B adrenergic receptor (Homo sapiens, UniProt P18089).
T1 sequence (P18089 whole entry): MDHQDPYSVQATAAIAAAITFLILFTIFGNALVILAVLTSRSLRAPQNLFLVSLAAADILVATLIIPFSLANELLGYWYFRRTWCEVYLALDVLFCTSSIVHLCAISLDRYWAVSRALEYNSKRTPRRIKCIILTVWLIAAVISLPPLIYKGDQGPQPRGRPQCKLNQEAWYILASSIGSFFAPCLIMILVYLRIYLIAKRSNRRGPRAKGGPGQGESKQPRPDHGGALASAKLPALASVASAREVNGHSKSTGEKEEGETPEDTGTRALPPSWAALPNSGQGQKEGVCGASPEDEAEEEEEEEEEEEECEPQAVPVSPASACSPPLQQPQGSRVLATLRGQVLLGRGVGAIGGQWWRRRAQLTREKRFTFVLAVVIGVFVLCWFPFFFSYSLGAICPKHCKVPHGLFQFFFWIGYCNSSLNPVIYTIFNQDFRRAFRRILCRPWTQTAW
Nature of the test: Compound is evaluated for binding affinity towards Alpha-2B adrenergic receptor using [3H]yohimbine.

Test [2] deals with T2, Alpha-2A adrenergic receptor (Homo sapiens, UniProt P08913).
T2 sequence (P08913 whole entry): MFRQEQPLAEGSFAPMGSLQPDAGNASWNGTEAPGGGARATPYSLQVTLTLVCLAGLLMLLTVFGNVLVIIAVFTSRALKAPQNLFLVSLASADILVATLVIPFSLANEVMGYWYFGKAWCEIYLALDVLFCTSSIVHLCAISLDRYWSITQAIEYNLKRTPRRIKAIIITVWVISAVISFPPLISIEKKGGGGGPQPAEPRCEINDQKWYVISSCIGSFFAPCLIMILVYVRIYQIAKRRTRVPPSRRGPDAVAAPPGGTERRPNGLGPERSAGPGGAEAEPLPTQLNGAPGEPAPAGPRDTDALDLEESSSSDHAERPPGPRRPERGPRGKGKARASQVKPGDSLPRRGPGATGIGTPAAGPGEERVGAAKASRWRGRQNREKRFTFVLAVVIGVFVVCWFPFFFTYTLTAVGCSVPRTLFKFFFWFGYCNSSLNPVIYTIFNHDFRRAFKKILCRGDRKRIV
Put plainly: Compound is evaluated for binding affinity towards Alpha-2A adrenergic receptor using [3H]MK912.

In test [3] the target is Serotonin 1 (5-HT1) receptor (Rattus norvegicus) (UniProt P28564+P30940+P19327+P28565). Nature of the test: Compound is evaluated for binding affinity towards 5-hydroxytryptamine 1 receptor using [3H]5-HT in rat brain cortex at 10 uM. The format is tissue-based. The essentials: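 Single-concentration screen at 10 µM in contract radioligand binding assays. Records whether inhibition of specific radioligand binding stayed below 50%.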

The target of test [4] is Serotonin 2 (5-HT2) receptor (Rattus norvegicus, UniProt P30994+P08909+P14842). Put plainly: Compound is evaluated for binding affinity towards 5-hydroxytryptamine 2 receptor using [3H]ketanserin in rat brain. The format is tissue-based. The essentials:
(§1)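 Contract radioligand competition binding. Sources: 5-HT1 and 5-HT1A in rat brain cortex; 5-HT2 and σ2 in rat brain; σ in guinea pig brain; D2, rhD2 and rhD3 in CHO cells with [³H]spiperone; H1 in guinea pig lung with [³H]pyrilamine. Inhibition constants reported; no constant given where inhibition at 10 µM was below 50%.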

Test [5] deals with T3, 5-hydroxytryptamine receptor 1A (Rattus norvegicus, UniProt P19327).
T3 sequence (P19327 whole entry): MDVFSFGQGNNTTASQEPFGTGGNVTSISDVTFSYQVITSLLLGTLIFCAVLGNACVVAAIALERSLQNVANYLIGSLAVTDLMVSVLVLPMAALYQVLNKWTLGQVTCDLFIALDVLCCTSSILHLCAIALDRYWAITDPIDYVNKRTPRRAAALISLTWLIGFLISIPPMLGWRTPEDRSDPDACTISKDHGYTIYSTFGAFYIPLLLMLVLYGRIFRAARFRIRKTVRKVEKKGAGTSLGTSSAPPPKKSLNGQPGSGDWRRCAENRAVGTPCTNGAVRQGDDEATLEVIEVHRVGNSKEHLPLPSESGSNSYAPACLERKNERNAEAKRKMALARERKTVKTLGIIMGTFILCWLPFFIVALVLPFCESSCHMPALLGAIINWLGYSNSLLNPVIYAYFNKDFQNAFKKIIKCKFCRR
Nature of the test: Compound is evaluated for binding affinity towards 5-hydroxytryptamine 1A receptor using [3H]-8-OH- -DPAT in rat brain cortex. In kind it is tissue-based. The essentials: as §1

Ki and inhibition data for nine compounds are collected here from ChEMBL document CHEMBL1131058, “Studies on quinazolines and 1,2,4-benzothiadiazine 1,1-dioxides. 8.1, 2 synthesis and pharmacological evaluation of tricyclic fused quinazolines and 1,2,4-benzothiadiazine 1,1-dioxides as potential alpha1-adrenoceptor antagonists” (J Med Chem, 1998).

pKi: −log10 of the molar value. Some results are limits rather than exact numbers.

Broadly, the pKi is the negative decadic logarithm of the Ki, by convention in mol/L. Low readings indicate a high Ki, high ones a low Ki. For `COc1ccccc1N1CCN(C[C@H]2CN=C3c4ccccc4NC(=O)N32)CC1`, the figures for the pKi in test [1] and in test [2] were 6.94 and 6.35, respectively.

As to `COc1ccccc1N1CCN(C[C@@H]2CN=C3c4ccccc4N=C(SC)N32)CC1`, the pKi in test [2] was 5.52.

`COc1ccccc1N1CCN(C[C@H]2CN=C3c4ccccc4N=C(SC)N32)CC1`: the pKi in test [1] was 6.42; in test [2], 6.06.

In turn, `COc1ccccc1N1CCN(C[C@@H]2CN=C3c4ccccc4NC(=O)N32)CC1` showed a pKi in test [1] of 5.03.

The inhibition is the drop in the measured response relative to a control, in per cent. For orientation: Ki means a measure of affinity in units of concentration, obtained from inhibition or displacement. Lower therefore signals a stronger hold on the target. `COc1ccccc1N1CCN(Cc2cn3c(O)nc4ccccc4c3n2)CC1`: the inhibition in test [3] was less than 50%. The same compound displayed a Ki in test [4] of 3580 nM.

`COc1ccccc1N1CCN(CC2CN3C(=O)Nc4ccccc4C3=N2)CC1` (centres undefined): the negative-log Ki (pKi) in test [1] is 6.60; in test [5], 6.62; in test [2], 6.26. In test [4], the Ki is reported as 369 nM.

Compound `COc1ccccc1N1CCN(Cc2cnc3c4ccccc4nc(O)n23)CC1` had an inhibition in test [3] of less than 50%. This compound registered an inhibition constant (Ki) in test [4] of 514 nM. Moreover, the pKi in test [5] is 5.40.

Take `Oc1nc2ccccc2c2ncc(CN3CCN(c4ccccc4Cl)CC3)n12`: in test [3], the inhibition is less than 50%. In addition, the Ki in test [4] was determined as 114 nM.

On to `COc1ccccc1N1CCN(CC2CN=C3c4ccccc4N=C(SC)N32)CC1` (centres undefined), for which the Ki in test [4] is reported as 168 nM. The negative-log Ki (pKi) in test [5] is 6.63.
